Assay results: publication PMC3421229 (International Journal of Biological Sciences, 2012)

How the values were obtained:
[1] = target: T1, LdisPBP1 (Lymantria dispar, UniProt O16105); assay: competitive fluorescence binding assay with 1-NPN as probe, LdisPBP1
T1 sequence (O16105 20-162): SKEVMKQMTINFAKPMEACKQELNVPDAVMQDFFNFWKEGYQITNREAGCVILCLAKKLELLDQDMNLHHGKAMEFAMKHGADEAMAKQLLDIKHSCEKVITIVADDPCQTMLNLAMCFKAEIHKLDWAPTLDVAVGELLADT
How it was run: (§1)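 N-terminally His-tagged recombinant PBP was expressed in E. coli BL21(DE3) (0.25 mM IPTG, 18°C overnight), then purified by Ni-resin and gel filtration. 2 μM protein plus 2 μM 1-NPN in 50 mM Tris-HCl pH 7.3 or 50 mM Na2HPO4-citric acid pH 5.5, at 25°C; ex 337 nm, em 370–470 nm. Competitors (1 mM methanol stock) at 2–20 μM. IC50 = half-maximal fluorescence reduction; Ki = IC50/(1+[1-NPN]/K1-NPN). Triplicates.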

[2] = target: T2, LdisPBP2 (Lymantria dispar, UniProt O16106); assay: competitive fluorescence binding assay with 1-NPN as probe, LdisPBP2
T2 sequence (O16106 21-165): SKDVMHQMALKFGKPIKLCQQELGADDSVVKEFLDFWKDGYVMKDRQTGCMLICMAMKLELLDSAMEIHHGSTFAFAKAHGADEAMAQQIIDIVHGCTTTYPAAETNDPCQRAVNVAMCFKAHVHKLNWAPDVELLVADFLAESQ
How it was run: as §1

[3] = system: gypsy moth; details: cited from earlier work
[4] = system: male L.dispar; assay: initial field experiment, attraction of male moths; type: in vivo, Lymantria dispar; details: initial field experiment (data not shown)
[5] = system: PBP1; details: cited from earlier work
[6] = target: T1, LdisPBP1; assay: fluorescence titration of 1-NPN with LdisPBP1; type: binding; details: dissociation constant of the LdisPBP1/1-NPN complex
How it was run: (§2)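 Recombinant His-tagged PBP from E. coli, Ni-resin and gel-filtration purified. A 2 μM protein solution in 50 mM Tris-HCl pH 7.3 or 50 mM Na2HPO4-citric acid pH 5.5 was titrated with 1-NPN (1 mM methanol stock) to 1–20 μM final. 25°C; excitation 337 nm, emission 370–470 nm, 10 nm slits. Kd calculated from the binding curve; three independent measurements.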

[7] = target: T2, LdisPBP2; assay: fluorescence titration of 1-NPN with LdisPBP2; type: binding; details: dissociation constant of the LdisPBP2/1-NPN complex
How it was run: as §2

[8] = PBP1[Ki(μM)] pH5.5, pH 5.5, n=3, 2 μM protein and 1-NPN
[9] = PBP1[Ki(μM)] pH7.3, pH 7.3, n=3, 2 μM protein and 1-NPN
[10] = PBP2[Ki(μM)] pH5.5, pH 5.5, n=3, 2 μM protein and 1-NPN
[11] = PBP2[Ki(μM)] pH7.3, pH 7.3, n=3, 2 μM protein and 1-NPN

SMILES | Ki [1, 8] [µM] | Ki [1, 9] [µM] | Ki [2, 10] [µM] | Ki [2, 11] [µM] | effect on the pheromone [3] | attraction of male L.dispar compared with (+)-D alone [4] | binding preference of PBP1 for pheromone enantiomers [5] | Kd ([6]; pH 5.5) [nM] | Kd ([6]; pH 7.3) [nM] | Kd ([7]; pH 5.5) [nM] | Kd ([7]; pH 7.3) [nM]
OCCCCC1OC12CC2 (stereo not shown) [OXP2, 4-(1-oxaspiro[2.2]pent-2-yl)butan-1-ol] | 6.33 ± 0.18 | 2.99 ± 0.08 | 5.14 ± 0.06 | 2.46 ± 0.02 | enhanced that of pheromone | – | – | – | – | – | –
CCCCCCCCCCC1OC12CC2 (stereo not shown) [OXP1, 2-decyl-1-oxaspiro[2.2]pentane] | 0.68 ± 0.01 | 1.87 ± 0.01 | 1.88 ± 0.02 | 1.85 ± 0.02 | inhibited the effect of the pheromone | – | – | – | – | – | –
O=C(CCCCC(=O)OCC1CCC2OC2C1)OCC1CCC2OC2C1 (stereo not shown) [Bis, Bis(3,4-epoxycyclohexylmethyl) adipate] | 2.2 ± 0.01 | 3.25 ± 0.02 | 3.54 ± 0.01 | 1.97 ± 0.01 | – | reverse | – | – | – | – | –
CCCCCCCCCC[C@H]1O[C@H]1CCCCC(C)C [(-)-disparlure] | – | – | – | – | – | – | preferentially bound | – | – | – | –
c1ccc(Nc2cccc3ccccc23)cc1 [1-NPN, N-phenyl-1-naphthylamine] | – | – | – | – | – | – | – | 1710 ± 200 | 1770 ± 310 | 8740 ± 2050 | 2030 ± 420
O=Cc1ccccc1O [Sal, Salicylaldehyde] | 3.05 ± 0.01 | 2.93 ± 0.02 | 6.06 ± 0.06 | 5.32 ± 0.07 | – | reverse | – | – | – | – | –
